NR2E3 ag-1: human photoreceptor-specific nuclear receptor agonism | CHO-S Gal4-NCOR/VP16-NR2E3 two-hybrid, luciferase | inhibition of corepressor binding, % at 3.98 µM | 360,000 compounds, 0.35% hits | AID 602229;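 active = inhibition above the mean of all tested compounds plus 3 SD, cut at about 70% in these data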;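 note: higher means lower luciferase signal from less NR2E3 corepressor binding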
Target sequence (Q9Y5X4 whole entry, looked up, the tested form may be a part): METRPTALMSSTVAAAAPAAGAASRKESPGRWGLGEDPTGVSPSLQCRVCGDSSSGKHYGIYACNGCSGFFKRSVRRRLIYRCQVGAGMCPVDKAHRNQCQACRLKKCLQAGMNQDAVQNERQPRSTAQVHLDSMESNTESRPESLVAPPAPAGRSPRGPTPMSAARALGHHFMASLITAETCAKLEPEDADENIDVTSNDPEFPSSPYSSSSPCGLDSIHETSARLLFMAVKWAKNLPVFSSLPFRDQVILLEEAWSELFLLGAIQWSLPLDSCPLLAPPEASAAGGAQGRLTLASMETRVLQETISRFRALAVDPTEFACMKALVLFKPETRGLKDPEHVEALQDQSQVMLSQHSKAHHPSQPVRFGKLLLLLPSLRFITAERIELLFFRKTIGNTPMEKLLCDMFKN
PG9 binder: small molecules binding HIV-1 gp120 antibody PG9 | TR-FRET gp120-PG9 antibody binding | inhibition, % at 6.7 µM | 360,000 compounds, 0.43% hits | AID 624416; in the data active = inhibition above about 8.5%
NR2E3 ag-2: agonists of human nuclear receptor NR2E3. 320,000 compounds, 0.12% hits. AID 2300. GST-NR2E3/biotin-RetCOR TR-FRET, 1536-well. inhibition of corepressor binding, % at 4.78 µM. Q9Y5X4;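 active = percent inhibition above the cutoff of mean plus 3 SD of all tested compounds, set per screening campaign, cut at about 20% in these data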
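System: GST-tagged NR2E3 plus biotinylated RetCOR corepressor; Buffer or medium: pH 7.5 Tris-based buffer; Probe or stimulus: RetCOR corepressor, biotinylated, 7 nM; Doses: compound at 4.8 µM, single dose; Schedule: 5 h incubation at 4 °C; Technique: time-resolved FRET; Evaluation: percent inhibition of TR-FRET ratio; Replication: one well per compound, singlicate testing.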
NR1D1 modulator: Rev-erb alpha (human) modulation; 370,000 compounds, 0.79% hits; P20393; AID 1259318; activity, % at 10 µM; Rev-erbα–FITC-DNA binding, fluorescence polarization, 90 min;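 active = activity above about 14%, limit read from the data; passing the limit was not always enough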
GalR3 antagonist: human GalR3 antagonism | inhibition, % at 3 µM | 360,000 compounds, 0.44% hits | HEK293 GalR3-CNG cAMP membrane potential fluorescence; galR3 body fused to GalR1 C-terminus;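 active = inhibition above the screen-wide average plus 3 SD, cut at about 13% in these data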;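 note: forskolin and galanin both at EC90 stimulate the cells; cAMP rise reported by CNG channel membrane potential dye signal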
Target sequence (O60755 1-299 limits assumed): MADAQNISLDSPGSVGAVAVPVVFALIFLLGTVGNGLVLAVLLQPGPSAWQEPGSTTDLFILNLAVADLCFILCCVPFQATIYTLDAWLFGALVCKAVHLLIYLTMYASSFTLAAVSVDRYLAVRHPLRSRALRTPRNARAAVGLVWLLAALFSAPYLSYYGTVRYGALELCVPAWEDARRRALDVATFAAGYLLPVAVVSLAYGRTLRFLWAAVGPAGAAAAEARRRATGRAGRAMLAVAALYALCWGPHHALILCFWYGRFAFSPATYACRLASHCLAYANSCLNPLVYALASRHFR
GalR3 antag conf: GalR3 (human) antagonism, confirmation. HEK293 GalR3 CNG cAMP biosensor, membrane potential fluorescence; galR3 fused to GalR1 carboxy tail; challenged with forskolin and galanin at EC90. inhibition, % at 3 µM. 1,600 compounds, 59% hits. shares compounds with GalR3 antagonist;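 active = inhibition above the primary screen's cutoff, the mean inhibition of all screened compounds plus 3 SD, cut at about 13% in these data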
CNG parental: counter-screen for GalR3 antagonists: nonspecific agonists in parental HEK-CNG cells; HEK293-CNG parental cells, cAMP membrane potential fluorescence; normalised: DMSO wells 0%, forskolin wells 100%; 1,600 compounds, 10% hits; AID 652268; shares compounds with GalR3 antagonist; activation, % at 3 µM; in the data active = activation above about 1.3%
Hits are given with their value; – = inactive; · = no result shown. Sampled rows, rich in hits. Any-hit rate of the full collection: about 1.8%.

SMILES | NR2E3 ag-1 | PG9 binder | NR2E3 ag-2 | NR1D1 modulator | GalR3 antagonist | GalR3 antag conf | CNG parental
CCN(CC)c1ccc(/C=N/NC(=S)NCc2ccccc2)c(O)c1 | – | – | – | – | 13 | 25 | –
COC(=O)[C@]12C[C@H](CC(=O)NCCCCc3ccccc3)C(=O)N(Cc3ccco3)C1=C[C@H](COCc1ccccc1)O[C@@H]2C | · | · | · | – | · | · | ·
COC(=O)[C@]12C[C@H](CC(=O)NCc3cccc(C(F)(F)F)c3)C(=O)N(Cc3ccc(Cl)cc3Cl)C1=C[C@H](C(C)(C)C)O[C@@H]2C | · | · | · | – | · | · | ·
Fc1ccc(/C=N/NC(=S)Nc2cccnc2)cc1 | – | – | – | – | 21 | – | –
CC(Oc1ccc(Cl)cc1Cl)c1ccnc2nc(N3CCOCC3)nn12 (stereo unspecified) | – | – | – | – | · | – | –
O=C(NC1CCCCN(Cc2ccc(Cl)cc2)C1=O)c1ccc(COc2ccccc2)cc1 (stereo unspecified) | · | · | · | – | · | · | ·
COc1cc(CCC(=O)OCC(=O)Nc2sccc2C(N)=O)cc(OC)c1OC | – | – | · | – | 93 | 102 | –
CCCCCc1ccc(OCCC[n+]2ccccc2)c(CCCCC)c1 | – | – | – | – | 31 | 36 | 1.8
COc1ccc(NS(=O)(=O)c2ccc(OC)c(N(C)S(=O)(=O)c3ccc(Cl)cc3)c2)cc1 | – | – | – | – | 25 | 62 | –
C[C@@H](O)CC#Cc1ccc2oc(=O)c(-n3cc(-c4ccsc4)nn3)cc2c1 | – | – | – | – | – | · | ·
CCCCNC(=O)N(CC)c1c(N)n(Cc2ccccc2)c(=O)[nH]c1=O | – | – | – | – | 13 | – | –
O=C(NC1CCCCN(Cc2ccc(Cl)cc2)C1=O)c1cccc2nsnc12 (stereo unspecified) | · | · | · | – | · | · | ·
CC(=O)c1cc(-c2cccc(C(C)C)c2)c(=O)n2c1CCC2 | · | · | · | – | · | · | ·
O=C(Oc1ccc(Br)cc1C(=O)/C=C/c1ccccc1F)c1ccco1 | – | – | – | – | 24 | – | –
C=CC[C@@H](Cc1ccc(F)cc1)C(=O)OC[C@H]1CCCN1C(=O)[C@H](CC=C)CC(=O)NCCO | – | – | · | – | 14 | – | –
O=S(=O)(O)CC(S)CS (stereo unspecified) | · | · | · | – | · | · | ·
O=C(CN1CCC(NC(=O)Nc2ccc(Cl)cc2)CC1)Nc1ccc2c(c1)OCCO2 | · | · | · | – | · | · | ·
COC(=O)[C@]12C[C@H](CC(=O)N3CCSCC3)C(=O)N(Cc3ccc(Cl)cc3Cl)C1=C[C@H](C1CCCC1)O[C@@H]2C | · | · | · | – | · | · | ·
COc1ccc(-c2cc([C@H]3[C@@H]4C=CCC[C@@]4(C)C(=O)N3Cc3ccccc3)ccc2F)cc1OC | – | – | – | – | 20 | – | –
Cc1ccc(NC(=O)CSc2ncnc3ccccc23)cc1S(=O)(=O)N1CCCCC1 | – | – | – | – | 85 | 104 | –
COc1cc([N+](=O)[O-])cc(/C=N/NC(=O)c2cncc(Br)c2)c1O | – | – | – | – | 25 | 38 | –
O=C(CCc1ccccc1-c1ccccc1CCNC(=O)c1ccc(F)c(F)c1)NCc1ccccc1 | · | · | · | – | · | · | ·
O=C(Cn1cnc2ccccc2c1=O)Nc1ccc2c(c1)OCO2 | – | – | – | – | – | · | ·
Cc1cccc(N2C(=O)c3cccc4cccc(c34)C2=O)c1 | – | – | – | – | – | · | ·
CCn1c(SCC(=O)N/N=C/c2cccc(Oc3ccccc3)c2)nnc1-c1ccccc1 | · | · | · | – | · | · | ·
SMILES | NR2E3 ag-1 | PG9 binder | NR2E3 ag-2 | NR1D1 modulator | GalR3 antagonist | GalR3 antag conf | CNG parental
Cn1c2ccccc2c(=O)c2cc(C#Cc3ccccn3)ccc21 | – | – | – | – | – | · | ·
Cc1ccc2sc(N3CCN(C(=O)c4ccc([N+](=O)[O-])o4)CC3)nc2c1C | – | – | – | – | – | · | ·
Cc1cc(Br)c(OCc2ccc(C(=O)N/N=C/c3ccc[nH]3)cc2)c(Br)c1 | – | – | – | – | 61 | – | –
CCCc1cc(=O)oc2c3c(cc(OCC(=O)NCc4ccncc4)c12)OC(C)(C)CC3 | – | – | – | – | 15 | – | –
COc1cc(-c2ccc(=O)[nH]n2)ccc1OC(F)F | – | – | – | – | 16 | 34 | –
O=C(NCCN1CCOCC1)c1cc(-c2ccc(Br)cc2)on1 | – | – | – | – | – | · | ·
CCS(=O)(=O)c1ccc(O)c(NC(=O)/C=C/c2ccccc2)c1 | – | – | – | – | 12.7 | – | –
Nc1nc2ccccc2cc1C(=O)NCc1ccc(-c2ccccc2)cc1 | · | – | · | – | 87 | 97 | –
C/C(=C/c1[nH]c(N)[n+](CC2CC2)c1Cc1ccccc1)Cn1[nH]c(=O)n(-c2ccccc2)c1=O | · | · | · | – | · | · | ·
CN(CCO)c1ccc2c(c1)Oc1ccccc1CN(Cc1cn(Cc3ccc(F)cc3)nn1)S2(=O)=O | · | · | · | – | · | · | ·
Cc1ccc(-n2c(SCc3ccc(C#N)cc3)nnc2-c2ccccn2)cc1 | – | – | – | – | 13 | – | –
COc1ccc(S[C@]2(C(=O)N3CCCC3)CC(=O)N(C(=O)C3CC3)[C@@H]2c2ccc(OC)cc2)cc1 | · | · | · | – | · | · | ·
Cc1ccc(O)c(Nc2nc(-c3ccccc3)nc3ccccc23)c1 | – | – | – | – | – | · | ·
COc1ccc(C(=O)OCCCN(C)C2CN(Cc3cn(Cc4ccc([N+](=O)[O-])cc4)nn3)S(=O)(=O)C2)cc1OC (stereo unspecified) | · | · | · | – | · | · | ·
O=C(C1CCN(c2cncnc2)CC1)N1CCOCC1 | · | · | · | – | · | · | ·
COc1ccc(Br)cc1/C(C)=N/NC1=NCCN1 | – | – | – | – | 85 | 32 | 2.1
O=C(N1CCCC1)n1ncc(-c2ccc(-c3ccccc3)cc2)n1 | · | · | · | – | · | · | ·
COC(=O)[C@]12C[C@H](CC(=O)NCc3cccc(C(F)(F)F)c3)C(=O)N(CCc3ccc(OC)c(OC)c3)C1=C[C@H](C1CCCC1)O[C@@H]2C | · | · | · | – | · | · | ·
CC(c1ccc(F)cc1)n1c(-c2ccc3ccccc3n2)n[nH]c1=S (stereo unspecified) | – | – | – | – | – | · | ·
COc1ccc(-c2ccc(-c3cc(=O)oc4c(C(C)C)ccc(C)c34)cc2)cc1 | – | – | · | – | 23 | 13 | –
COc1ccc(C(=O)Nc2cc(C(C)=O)c(/C=C/N(C)C)oc2=O)cc1 | – | – | – | – | – | · | ·
Cc1coc2c(C)c3oc(=O)c4c(c3cc12)CCCC4 | – | – | – | – | – | · | ·
Cc1cccc(Cn2nnc3ccccc32)c1O | – | – | – | – | – | · | ·
O=C(Nc1nc(-c2ccc(F)cc2)cs1)C1CCN(C(=O)c2ccc(F)cc2)CC1 | – | – | – | – | – | · | ·
CCCCCCCCCCC(=O)NNC(=O)c1c(O)c2ccccc2n(CC)c1=O | · | · | – | · | · | · | ·

Screens (PubChem BioAssay)
